Usually IC50 stands for the point on the concentration scale where inhibition reaches its midpoint. Low readings indicate higher potency, high ones lower potency.

This note sets out measurements from ChEMBL document CHEMBL1157849, “The influence of the aziridinyl substituent of benzimidazoles and benzimidazolequinones on toxicity towards normal and Fanconi anaemia cells” (Eur J Med Chem, 2010).

Each structure is given as a SMILES string. The source made the active and inactive calls. The rule behind the calls is not given here. Bounds are passed on as bounds.

A short description of assay [1]: Cytotoxicity against human GM00637 cells after 24 hrs by MTT assay. It counts as cell-based. The note with it: GM00637, 24 h. A digest of the protocol:
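Cells seeded at 10,000 per well and left 48 h to adhere, then exposed to test solutions in DMSO (2.5% final) for 24 h at 37 °C under humidified 5% CO₂. MTT read-out at 550 nm with 690 nm reference. Viability is expressed as percent of DMSO-only control. IC50 is the concentration reducing mean viability to 50% of control, estimated by nonlinear regression of dose-response curves.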
For orientation: Tetrazolium dyes change colour on reduction, which living cells bring about.

The test system of the next assay is PD20i. As to the kind of experiment: Cytotoxicity against FANCD2-deficient human PD20i cells at 0.001 uM after 24 hrs by MTT assay. It counts as functional, cell-based. The procedure, abridged:
(§1)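 PD20i and PD20:RV human fibroblasts grown in alpha-MEM with 15% uninactivated FBS, penicillin–streptomycin, 2 mM L-glutamine, 37 °C, 5% CO₂. Cells seeded at 10,000/well, both lines in parallel on the same plate, adhered 48 h. Compound added in DMSO (2.5% final), 24 h at 37 °C. MTT read at 550 nm (690 nm reference). Viability as % of DMSO-only control, mean of at least three independent experiments.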

The species entered for a further assay is Homo sapiens. Put plainly: Cytotoxicity against wild type FANCD2 expressing human PD20:RV cells at 0.001 uM after 24 hrs by MTT assay. It counts as functional, cell-based. A digest of the protocol: as §1

As to `CCn1cnc2c(OC)ccc(OC)c21`, in assay [1], the IC50 was greater than 10000 nM.
The same measure, in the same setting: the same measure for `COC1=CC(=O)c2c(nc3n2CCCCC3)C1=O`: greater than 1500 nM.
With `O=C1C(N2CC2)=CC(=O)c2c1nc1n2CCC1`, the outcome in the assay on PD20i and in the assay filed under Homo sapiens was Active. For the same compound, 290 nM corresponded to half-maximal inhibition in assay [1] (IC50).
Take `COC1=CC(=O)c2c(nc3n2CCC3)C1=O`: the outcome in the assay with PD20i was inactive. The compound further gave an IC50 in assay [1] of 360 nM.
On the same counts, the results for `O=C1C=CC(=O)c2c1ncn2C[C@@H]1CN1C(c1ccccc1)(c1ccccc1)c1ccccc1` (stereo not given in full) are “Active” and 150 nM.
With `O=C1C(N2CC2)=CC(=O)c2c1nc1n2CCCC1`, in assay [1], the IC50 was found to be 1060 nM.
On the same count and under the same terms, in the case of `COC1=CC(=O)c2c(nc3n2CCCC3)C1=O` it was greater than 1500 nM.
Same read-out and setting: in the case of `CO[C@@]12[C@H](COC(N)=O)C3=C(C(=O)C(C)=C(N)C3=O)N1C[C@@H]1N[C@@H]12` [MITOMYCIN] it was 900 nM; in that of `CCn1cnc2c1C(=O)C=CC2=O`, 580 nM; in that of `O=C1C(N2CC2)=CC(=O)c2c1nc1n2CCCCC1`, 560 nM.
Regarding `COc1ccc(OC)c2c1ncn2C[C@@H]1CN1C(c1ccccc1)(c1ccccc1)c1ccccc1` (stereo not given in full), in assay [1], the IC50 was 1260 nM.
